We go through four compounds from PMC10692362 (Acta Pharmaceutica Sinica. B, 2023).

As usually defined, the Ki is the equilibrium dissociation constant of an inhibitor or competing ligand from its target. The IC50 is the concentration at which inhibition is half-maximal. Broadly, the EC50 is the concentration that produces a half-maximal response.

One data set deals with T1, human ERα LBD (Homo sapiens, UniProt P03372).
T1 sequence (P03372 311-547 limits assumed): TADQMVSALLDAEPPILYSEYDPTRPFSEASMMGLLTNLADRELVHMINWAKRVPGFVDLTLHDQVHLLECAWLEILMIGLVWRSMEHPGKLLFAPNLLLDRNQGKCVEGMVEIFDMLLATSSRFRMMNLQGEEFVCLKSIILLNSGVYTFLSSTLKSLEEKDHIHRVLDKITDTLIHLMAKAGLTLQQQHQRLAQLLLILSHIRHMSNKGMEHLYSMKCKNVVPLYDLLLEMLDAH
The data set is described as follows: Competitive fluorescence polarization binding assay, ERα. The settings on record: for RBA ERα: IC50 estradiol/IC50 compound × 100, estradiol = 100%; for α/β ratio: ratio of RBA ERα to RBA ERβ. On the technique in general: Fluorescence polarisation rises when a labelled molecule tumbles more slowly, as on binding a larger partner.

In a further data set the target is human ERβ LBD (Homo sapiens, UniProt Q92731). The data set is described as follows: Competitive fluorescence polarization binding assay, ERβ. The settings on record: for RBA ERβ: IC50 estradiol/IC50 compound × 100, estradiol = 100%.
In another data set the test system is MCF-7 cells. As to the kind of experiment: Cell viability assay. It counts as cell-based, human. The settings on record: Homo sapiens, MCF7, 72 h, read-out: MCF-7 IC50.
For a further data set, the system named is T-47D cells. As to the kind of experiment: Cell viability assay. It is filed as cell-based, human. The settings on record: Homo sapiens, T47D, 72 h, read-out: T-47D IC50.
The test system of the next data set is T-47D^D538G cells. The data set is described as follows: Cell viability assay. It counts as cell-based, human. The settings on record: Homo sapiens, 72 h, read-out: T-47D^D538G IC50.
The next data set relates to T-47D^Y537S cells. The data set is described as follows: Cell viability assay. The settings on record: Homo sapiens, 72 h, read-out: T-47D^Y537S IC50. It counts as cell-based, human.
The next data set deals with LCC-2 cells. The data set is described as follows: Cell viability assay on tamoxifen-resistant LCC-2 cells. It is filed as cell-based. The settings on record: Homo sapiens, LCC2, read-out: LCC-2 IC50.
The test system of another data set is MCF-10A cells. It is filed as cell-based, human. The settings on record: TI = IC50 MCF-10A / IC50 MCF-7.
Data set [1] addresses T2, ERα (Homo sapiens, UniProt P03372).
T2 sequence (P03372 1-595): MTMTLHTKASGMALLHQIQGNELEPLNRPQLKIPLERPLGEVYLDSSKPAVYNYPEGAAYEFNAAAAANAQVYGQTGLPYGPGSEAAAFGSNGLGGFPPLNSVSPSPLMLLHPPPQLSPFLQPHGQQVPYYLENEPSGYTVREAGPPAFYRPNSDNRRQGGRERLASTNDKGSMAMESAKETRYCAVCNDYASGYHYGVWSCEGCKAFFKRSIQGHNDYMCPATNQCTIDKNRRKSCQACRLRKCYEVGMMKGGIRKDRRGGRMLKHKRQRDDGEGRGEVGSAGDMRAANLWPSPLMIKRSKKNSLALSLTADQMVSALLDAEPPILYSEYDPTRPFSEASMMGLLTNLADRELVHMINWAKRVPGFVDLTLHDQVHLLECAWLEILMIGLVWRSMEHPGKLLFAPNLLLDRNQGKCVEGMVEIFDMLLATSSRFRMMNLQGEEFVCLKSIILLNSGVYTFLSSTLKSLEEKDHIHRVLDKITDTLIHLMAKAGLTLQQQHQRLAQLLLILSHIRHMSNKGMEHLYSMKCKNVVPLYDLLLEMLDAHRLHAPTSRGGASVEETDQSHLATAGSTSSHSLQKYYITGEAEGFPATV
As to the kind of experiment: cell-based. It counts as cell-based. The settings on record: for Agonist mode ERα Eff (%E2): control as 0%, 10 nmol/L E2 as 100%.

Another data set has as its target ERβ (Homo sapiens, UniProt Q92731). As to the kind of experiment: ER transcriptional activity. It counts as cell-based. The settings on record: for Agonist mode ERβ Eff (%E2): control as 0%, 10 nmol/L E2 as 100%; for Antagonist mode ERβ Eff (%E2): with 10 nmol/L 17β-estradiol.
The target of data set [2] is T2, ERα. The data set is described as follows: Immunoblot analysis of ERα degradation in MCF-7 cells. It is filed as cell-based. The settings on record: MCF-7 cells; for ERα degradation (immunoblot): 1 or 5 μmol/L. (A western blot detects proteins with antibodies after separation by electrophoresis.)
A further data set deals with T3, ERα C530S mutant (Homo sapiens, UniProt P03372, C530S).
T3 sequence (P03372 1-595 C530S): T2 sequence (P03372 1-595) with C530S
As to the kind of experiment: Transcriptional activity. It is filed as cell-based. The settings on record: HEK-293T^C530S cells, compared with wild type.

For another data set, the system named is MCF-7 tumor xenograft. As to the kind of experiment: MCF-7 tumor xenograft model in BALB/c nude mice. It is filed as in vivo. The settings on record: 2 mg/kg ip every other day, Day 32. The gist of the method: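 Female BALB/c nude mice (15–18 g, 5 weeks old) received 1 × 10⁷ MCF-7 cells in 100 μL PBS into the right axillary mammary fat pad. Tumour volume (W² × L × 0.5) and body weight were measured every 2 days. Mice were sacrificed on Day 33. Tumours were assessed by IHC (Ki-67, ERα) and ERα Western blot.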

Data set [3] has as its system ERα. The data set is described as follows: Immunoblot analysis of ERα degradation across ERα^WT and ERα^MUT BC cell lines. It is filed as cell-based, human. The settings on record: 10 μmol/L MG-132 alone.

Residue numbers refer to the chain shown, from its start. Like-named read-outs stand apart in the source and are kept apart here. Peptide text beside a SMILES is read from it. * marks the point of attachment. Cbz = O=C(OCc1ccccc1)* A value given as a limit tells only on which side of the number the result lay.

ERβ, sequence (Q92731 whole entry): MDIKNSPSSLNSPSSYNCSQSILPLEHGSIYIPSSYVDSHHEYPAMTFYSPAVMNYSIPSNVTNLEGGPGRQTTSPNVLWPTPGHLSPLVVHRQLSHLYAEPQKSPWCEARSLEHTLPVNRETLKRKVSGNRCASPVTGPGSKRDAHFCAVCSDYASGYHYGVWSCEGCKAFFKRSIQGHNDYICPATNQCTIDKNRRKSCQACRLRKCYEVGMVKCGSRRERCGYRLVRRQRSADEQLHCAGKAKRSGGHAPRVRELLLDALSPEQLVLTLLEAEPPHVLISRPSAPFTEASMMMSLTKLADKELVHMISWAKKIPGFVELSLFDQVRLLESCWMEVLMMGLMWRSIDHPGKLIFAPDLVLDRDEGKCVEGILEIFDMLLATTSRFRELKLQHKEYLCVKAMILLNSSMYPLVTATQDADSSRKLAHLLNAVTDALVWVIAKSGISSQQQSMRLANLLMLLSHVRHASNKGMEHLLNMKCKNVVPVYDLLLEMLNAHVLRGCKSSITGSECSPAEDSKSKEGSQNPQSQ
human ERβ LBD, sequence (Q92731 264-498 limits assumed): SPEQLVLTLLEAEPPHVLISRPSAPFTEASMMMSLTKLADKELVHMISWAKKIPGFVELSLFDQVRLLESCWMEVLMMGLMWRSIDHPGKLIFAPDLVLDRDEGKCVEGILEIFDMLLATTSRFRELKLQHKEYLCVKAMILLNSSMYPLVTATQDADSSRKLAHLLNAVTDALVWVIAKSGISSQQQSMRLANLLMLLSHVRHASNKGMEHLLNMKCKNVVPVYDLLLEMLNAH

With `COc1ccc(N(CC(F)(F)F)S(=O)(=O)C2CC3OC2C(c2ccc(O)cc2)=C3c2ccc(NC(=O)C=C(C)C)cc2)cc1` (stereo not drawn) [Compound 29f, N-(4-(3-(4-Hydroxyphenyl)-5-(N-(4-methoxyphenyl)-N-(2,2,2-trifluoroethyl)sulfamoyl)-7-oxabicyclo[2.2.1]hept-2-en-2-yl)phenyl)-3-methylbut-2-enamide], the “RBA ERα” value on human ERα LBD was determined as 14.48 ± 0.65%. On human ERα LBD, the α/β ratio amounted to 8.83. Besides, the Ki turned out to be 0.19 nM at human ERα LBD (read-out: Ki ERα) and 4.07 nM on human ERβ LBD (read-out: Ki ERβ). In addition, the “RBA ERβ” value at human ERβ LBD is reported as 1.64 ± 0.45%. The IC50 with MCF-7 cells is 94 ± 1 nM; with T-47D cells, 8580 ± 360 nM; in the data set with T-47D^D538G cells, 8530 ± 470 nM; in the data set with T-47D^Y537S cells, > 31000 nM; in the data set with LCC-2 cells, 15100 ± 1370 nM; on ERα [1] (read-out: Antagonist mode ERα IC50, with 10 nmol/L 17β-estradiol), 210 nM. The “TI (therapeutic index)” value in the data set on MCF-10A cells was determined as 54.89. The “Agonist mode ERα Eff (%E2)” value at ERα [1] was 65 ± 5 %E2. Moreover, on ERα [1] (read-out: Agonist mode ERα EC50, HEK-293T luciferase), the EC50 was 4910 nM. At ERα [1] (with 10 nmol/L 17β-estradiol), the “Antagonist mode ERα Eff (%E2)” value stood at 35 ± 2 %E2. For the same compound, the “Agonist mode ERβ Eff (%E2)” value at ERβ came to 9 ± 2 %E2. For the same compound, at ERβ, the “Antagonist mode ERβ Eff (%E2)” value stood at 13 ± 1 %E2. At ERα [2], the “ERα degradation (immunoblot) at 1 μmol/L” value is on record as “efficient ability to degrade ERα”. On ERα [2], the “ERα degradation (immunoblot)” value was “effective in inducing ERα degradation”.
Regarding `CCN(c1ccc(O)cc1)S(=O)(=O)C1CC2OC1C(c1ccc(O)cc1)=C2c1ccc(NC(=O)C=C(C)C)cc1` (stereo not drawn) [Compound 29i, N-(4-(5-(N-Ethyl-N-(4-hydroxyphenyl)sulfamoyl)-3-(4-hydroxyphenyl)-7-oxabicyclo[2.2.1]hept-2-en-2-yl)phenyl)-3-methylbut-2-enamide], on human ERα LBD, affinity was put at a Ki of 0.09 nM, the “RBA ERα” value came out at 29.85 ± 1.09% and the α/β ratio worked out at 5.83. At human ERβ LBD, the Ki was 1.3 nM and the “RBA ERβ” value was 5.12 ± 0.39%. The IC50 in the data set with MCF-7 cells was 71 ± 27 nM. The IC50 in the data set with T-47D cells is 3490 ± 60 nM. Also, in the data set with T-47D^D538G cells, the IC50 was 4250 ± 190 nM. The IC50 in the data set with T-47D^Y537S cells came out at 1890 ± 170 nM. In addition, the IC50 in the data set on LCC-2 cells amounted to 4070 ± 130 nM. Also, the “TI (therapeutic index)” value in the data set with MCF-10A cells stood at 122.82. In addition, on ERα [1], the IC50 amounted to 66 nM and the “Agonist mode ERα Eff (%E2)” value came out at 15 ± 2 %E2. The “Antagonist mode ERα Eff (%E2)” value on ERα [1] (with 10 nmol/L 17β-estradiol) worked out at 62 ± 5 %E2. In addition, on ERβ, 1020 nM corresponded to half-maximal inhibition (IC50), the “Agonist mode ERβ Eff (%E2)” value came out at 34 ± 2 %E2 and the “Antagonist mode ERβ Eff (%E2)” value amounted to 78 ± 2 %E2. Also, at ERα [2], the “ERα degradation (immunoblot) at 1 μmol/L” value is listed as “efficient ability to degrade ERα” and the “ERα degradation (immunoblot)” value is “effective in inducing ERα degradation”.
Turning to `C[C@]12CC[C@@H]3c4ccc(O)cc4C[C@@H](CCCCCCCCC[S+]([O-])CCCC(F)(F)C(F)(F)F)[C@H]3[C@@H]1CC[C@@H]2O` (stereo partly drawn) [Ful, Fulvestrant, reference compound], the IC50 worked out at 140 ± 50 nM with MCF-7 cells; 1760 ± 60 nM in the data set with T-47D cells; 3920 ± 220 nM in the data set with T-47D^D538G cells; 2220 ± 170 nM in the data set with T-47D^Y537S cells; 11000 ± 450 nM with LCC-2 cells. Further, the “Antagonist mode ERα Eff (%E2)” value at ERα [1] (with 10 nmol/L 17β-estradiol) was found to be 80 ± 2 %E2. For the same compound, at ERβ, the “Antagonist mode ERβ Eff (%E2)” value was 73 ± 1 %E2. For the same compound, the “Effect of C530S mutation on antagonistic activity” value at ERα C530S mutant was “unaffected by this mutation”. Further, in the data set with MCF-7 tumor xenograft, the “TGI (tumor growth inhibition)” value was determined as 79%.
Take `CC(C)C[C@@H](C=O)NC(=O)[C@H](CC(C)C)NC(=O)[C@H](CC(C)C)NC(=O)OCc1ccccc1` [MG-132, reference compound] (Cbz-Leu-Leu-Leu-aldehyde): the “Effect on ERα degradation, alone” value in the data set with ERα [3] is given as “no effect on ERα degradation”.
